Assay results taken from ChEMBL document CHEMBL4229442, “Anti-acute myeloid leukemia activity of 2-chloro-3-alkyl-1,4-naphthoquinone derivatives through inducing mtDNA damage and GSH depletion” (Bioorg Med Chem, 2018).

Tests used:
[1] = Selectivity index, ratio of IC50 for human WI38 cells to IC50 for HL60 cells; format: toxicity; conditions: WI38 cells versus HL60 cells, read-out: Ratio IC50
Method in brief: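 SI = IC50 in WI-38 fetal lung fibroblasts / IC50 in HL-60, both after 48 h. MTT assay: 1 × 10^4 cells per well in triplicate, 48 h at 37 °C, absorbance at 570 nm. IC50 are mean ± SE from at least three independent experiments.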

HL-60 [2] = test: Cell cycle arrest in human HL60 cells assessed as accumulation at G2/M phase at 9 uM after 24 hrs by propidium iodide staining based flow cytometry (reference value: 7.2%); format: functional
HL-60 [3] = test: Cell cycle arrest in human HL60 cells assessed as increase in accumulation at G2/M phase after 24 hrs by propidium iodide staining based flow cytometry; format: functional
HL-60 [4] = test: Induction of apoptosis in human HL60 cells assessed as early apoptotic cells at 9 uM after 24 hrs by Annexin-V-FITC/propidium iodide staining based flow cytometry (reference value: 2.91%); format: functional
Method in brief: (§1)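 5×10^5 HL-60 cells in 6-well plates, treated at 3, 6 or 9 µM for 24 or 48 h. Cells were stained with Annexin V-FITC/PI and read by flow cytometry. Early apoptotic cells were taken as Annexin+/PI− and late apoptotic or necrotic cells as Annexin+/PI+.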

HL-60 [5] = test: Induction of apoptosis in human HL60 cells assessed as late apoptotic/necrotic cells at 6 uM after 24 hrs by Annexin-V-FITC/propidium iodide staining based flow cytometry (reference value: 1.38%); format: functional; method in brief: as §1
HL-60 [6] = test: Induction of mitochondrial dysfunction in human HL60 cells assessed as reduction in ATP level at 9 uM after 24 hrs by luminescence assay relative to control; format: functional; set-up: scale not given: the % may be the effect or the level left
Method in brief: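 HL-60 cells were treated at 3, 6 or 9 µM for 12 or 24 h, then lysed in ice-cold buffer and spun at 12000g for 10 min at 4 °C. Supernatant ATP was measured by luciferase–luciferin luminescence and expressed relative to control, as mean ± SE.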

Question: Which selectivity ratio [1] does the source give for `CCC1=C(Cl)C(=O)c2cc(OC)c(OC)c(OC)c2C1=O` here?
Answer: The selectivity ratio was 8.07.

Question: And the Activity (HL-60 [2])?
Answer: Its Activity is 12.24%.

Question: What about the Activity (HL-60 [3]) of the same molecule?
Answer: The Activity was “Dose-dependent effect”.

Question: And the Activity (HL-60 [4])?
Answer: Its Activity is 17.61%.

Question: What about the Activity (HL-60 [5]) of the same molecule?
Answer: Its Activity is 8.12%.

Question: What about the Activity (HL-60 [6]) of the same molecule?
Answer: Its Activity is 46%.
